Here are results for one compound from ChEMBL document CHEMBL5678799 (Biochem J, 2009).

Broadly, the inhibition is the share of the control response that was lost under treatment.

Test [1] has as its target Vascular endothelial growth factor receptor 1 (Homo sapiens) (UniProt P17948). The test can be described thus: Inhibition of recombinant human N-terminal GST-tagged VEGFR1 (784 to 1338 residues) expressed in baculovirus infected Sf21 cells assessed as remaining activity at 1 uM using KKKSPGEYVNIEFG as substrate incubated for 30 mins in presence of [gamma-33P]ATP by filter binding assay relative to control. Put shortly: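 Panel assays were run for 30 min at 21 °C, within the linear range for time and enzyme. […] Results are percent activity remaining relative to compound-free control, averaged from triplicate ± S.D.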

In test [2] the target is CDK2/Cyclin A2 (Homo sapiens) (UniProt P24941+P20248). Briefly: Inhibition of recombinant human N-terminal GST-tagged CDK2 (2 to 298 residues)/N-terminal GST-tagged Cyclin A2 (171 to 432 residues) expressed in Escherichia coli assessed as remaining activity at 1 uM using YSPTSPSYSPTSPSYSPTSPKKK as substrate incubated for 30 mins in presence of [gamma-33P]ATP by filter binding method relative to control. In outline:
(§1)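 Incubations ran robotically for 30 min at room temperature (21 °C) under linear conditions. Results are percent activity remaining versus controls without compound, as the mean of triplicates ± S.D.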

The target in test [3] is Tyrosine-protein kinase BTK (Homo sapiens) (UniProt Q06187). The test can be described thus: Inhibition of recombinant human N-terminal His6-tagged BTK (2 to 659 residues) expressed in baculovirus infected Sf21 cells assessed as remaining activity at 10 uM using KVEKIGEGTYGVVYK as substrate incubated for 30 mins in presence of [gamma-33P]ATP by filter binding method relative to control. In outline:
(§2)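 Incubation was 30 min at room temperature (21 °C) under conditions linear with time and enzyme amount. Activity is reported as percent of control lacking compound, triplicate mean ± S.D.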

Test [4] addresses Serine/threonine-protein kinase Nek6 (Homo sapiens) (UniProt Q9HC98). The test can be described thus: Inhibition of recombinant human His6-tagged NEK6 (8 to 313 residues) expressed in baculovirus infected Sf21 cells assessed as remaining activity at 1 uM using FLAKSFGSPNRAYKK as substrate incubated for 30 mins in presence of [gamma-33P]ATP by filter binding method relative to control. Put shortly: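 Run robotically for 30 min at 21 °C under linear conditions. Compound at 1 or 10 µM. Percentage activity remaining versus control without compound, triplicate mean ± S.D.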

Test [5] deals with Homeodomain-interacting protein kinase 2 (Homo sapiens) (UniProt Q9H2X6). Briefly: Inhibition of recombinant human N-terminal GST-tagged HIPK2 (165 to 564 residues) expressed in Escherichia coli assessed as remaining activity at 1 uM using MBP as substrate incubated for 30 mins in presence of [gamma-33P]ATP by filter binding method relative to control. Put shortly:
(§3)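 Radiometric kinase panel run robotically at room temperature (21 °C) for 30 min, linear in time and enzyme. […] Activity is expressed as percent of control without compound, from triplicate determinations ± S.D.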

For test [6], the target named is Serine/threonine-protein kinase BRSK2 (Homo sapiens) (UniProt Q8IWQ3). Briefly: Inhibition of recombinant human N-terminal His6-tagged BRSK2 (2 to 674 residues) expressed in baculovirus infected Sf21 cells assessed as remaining activity at 10 uM using KKLNRTLSFAEPG as substrate incubated for 30 mins in presence of [gamma-33P]ATP by filter binding method relative to control. Put shortly: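 Assays ran 30 min at 21 °C, robotically and in the linear range. Remaining activity is given relative to incubations lacking compound, as the average of triplicate determinations ± S.D.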

Test [7] deals with Tyrosine-protein kinase CSK (Homo sapiens) (UniProt P41240). The test can be described thus: Inhibition of recombinant human N-terminal GST-tagged CSK (1 to 450 residues) expressed in Escherichia coli assessed as remaining activity at 1 uM Cdc2 peptide as substrate incubated for 30 mins in presence of [gamma-33P]ATP by filter binding method relative to control. Put shortly:
as §1

Test [8] deals with Phosphatidylinositol 3-kinase catalytic subunit type 3 (Homo sapiens) (UniProt Q8NEB9). Briefly: Inhibition of VPS34 (unknown origin) assessed as remaining activity at 10 uM using phosphatidylinositol as substrate incubated for 60 mins in presence of ATP relative to control.
Test [9] addresses Sphingosine kinase 1 (Homo sapiens) (UniProt Q9NYA1). The test can be described thus: Inhibition of SPHK1 (unknown origin) assessed as remaining activity at 1 uM using sphingosine as substrate incubated for 30 mins in presence of ATP relative to control. Put shortly: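 SPHK1 assayed with 10 μM sphingosine, 10 μM ATP in 50 mM Tris/HCl pH 7.5, 150 mM NaCl, 5 mM MgCl2, 1 mM EGTA, 1 mM DTT, 30 min at room temperature. ATP remaining read by Kinase-Glo Plus luminescence after 10 min. Activity as % of control, triplicate.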

Test [10] deals with RAC-alpha serine/threonine-protein kinase (Homo sapiens), P31749 [S473D]. The test can be described thus: Inhibition of recombinant human His6-tagged AKT1 S473D mutant (118 to 480 residues) expressed in baculovirus infected Sf21 cells assessed as remaining activity at 1 uM using crosstide peptide as substrate incubated for 30 mins in presence of [gamma-33P]ATP by filter binding method relative to control. In outline: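 Radiometric panel assay run robotically at 21 °C for 30 min, linear in time and enzyme. […] Activity is expressed as percentage of the compound-omitted control, averaged from triplicates ± S.D.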

For test [11], the target named is SRSF protein kinase 1 (Homo sapiens) (UniProt Q96SB4). Briefly: Inhibition of recombinant human N-terminal GST-tagged SRPK1 (2 to 654 residues) expressed in Escherichia coli assessed as remaining activity at 10 uM using RSRSRSRSRSRSRSR as substrate incubated for 30 mins in presence of [gamma-33P]ATP by filter binding assay relative to control. Put shortly: as §2

Test [12] addresses Calcium/calmodulin-dependent protein kinase kinase 2 (Homo sapiens) (UniProt Q96RR4). The test can be described thus: Inhibition of recombinant human N-terminal GST-tagged CAMKKbeta (1 to 541 residues) expressed in Escherichia coli assessed as remaining activity at 1 uM using DGEFLRTSCGSPNYAARRR as substrate incubated for 30 mins in presence of [gamma-33P]ATP by filter binding method relative to control. In outline:
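Robotic radiometric panel assay, 30 min at room temperature (21 °C), with 10 mM magnesium acetate. […] Compound at 1 or 10 µM. Residual activity expressed relative to compound-free control; triplicate average ± S.D.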

Another test addresses mTORC1 (Homo sapiens) (UniProt P42345+Q8N122+Q9BVC4). To be noted: HEK293, dose 30.0 nM, time 30.0 min.
Test [13] deals with Serine/threonine-protein kinase PAK 4 (Homo sapiens) (UniProt O96013). The test can be described thus: Inhibition of recombinant human N-terminal GST-tagged PAK4 (2 to 519 residues) expressed in Escherichia coli assessed as remaining activity at 10 uM using RRRLSFAEPG as substrate incubated for 30 mins in presence of [gamma-33P]ATP by filter binding method relative to control. In outline: as §3
Chain of Serine/threonine-protein kinase PAK 4 (Homo sapiens) (O96013 whole entry, looked up, the tested form may be a part): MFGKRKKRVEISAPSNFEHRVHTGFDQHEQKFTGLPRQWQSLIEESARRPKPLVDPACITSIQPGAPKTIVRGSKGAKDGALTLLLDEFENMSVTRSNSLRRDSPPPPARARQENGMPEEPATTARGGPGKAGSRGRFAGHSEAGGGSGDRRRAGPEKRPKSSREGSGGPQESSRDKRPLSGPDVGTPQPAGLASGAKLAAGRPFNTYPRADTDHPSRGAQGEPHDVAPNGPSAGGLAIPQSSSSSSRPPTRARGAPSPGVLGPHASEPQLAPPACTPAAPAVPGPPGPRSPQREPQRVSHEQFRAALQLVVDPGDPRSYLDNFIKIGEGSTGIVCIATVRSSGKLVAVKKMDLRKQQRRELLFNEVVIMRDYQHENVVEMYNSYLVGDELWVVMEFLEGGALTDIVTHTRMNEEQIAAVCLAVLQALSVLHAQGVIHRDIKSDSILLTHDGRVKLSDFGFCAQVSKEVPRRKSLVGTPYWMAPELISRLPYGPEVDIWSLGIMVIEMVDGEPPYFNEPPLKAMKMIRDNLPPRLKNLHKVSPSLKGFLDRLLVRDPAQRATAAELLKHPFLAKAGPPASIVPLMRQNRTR

Chain of Sphingosine kinase 1 (Homo sapiens) (Q9NYA1 whole entry): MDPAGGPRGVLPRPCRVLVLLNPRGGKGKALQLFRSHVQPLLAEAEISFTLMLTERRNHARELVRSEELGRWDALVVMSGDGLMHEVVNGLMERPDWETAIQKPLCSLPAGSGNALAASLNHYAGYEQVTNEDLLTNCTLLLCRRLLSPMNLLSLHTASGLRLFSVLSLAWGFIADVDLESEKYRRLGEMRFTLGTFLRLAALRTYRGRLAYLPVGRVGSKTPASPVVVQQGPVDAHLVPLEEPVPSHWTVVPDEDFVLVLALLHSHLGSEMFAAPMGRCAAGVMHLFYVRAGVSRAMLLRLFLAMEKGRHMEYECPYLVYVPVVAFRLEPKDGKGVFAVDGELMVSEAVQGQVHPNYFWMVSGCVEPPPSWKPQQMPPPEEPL
Chain of Serine/threonine-protein kinase BRSK2 (Homo sapiens) (Q8IWQ3 whole entry, the tested form may be a part): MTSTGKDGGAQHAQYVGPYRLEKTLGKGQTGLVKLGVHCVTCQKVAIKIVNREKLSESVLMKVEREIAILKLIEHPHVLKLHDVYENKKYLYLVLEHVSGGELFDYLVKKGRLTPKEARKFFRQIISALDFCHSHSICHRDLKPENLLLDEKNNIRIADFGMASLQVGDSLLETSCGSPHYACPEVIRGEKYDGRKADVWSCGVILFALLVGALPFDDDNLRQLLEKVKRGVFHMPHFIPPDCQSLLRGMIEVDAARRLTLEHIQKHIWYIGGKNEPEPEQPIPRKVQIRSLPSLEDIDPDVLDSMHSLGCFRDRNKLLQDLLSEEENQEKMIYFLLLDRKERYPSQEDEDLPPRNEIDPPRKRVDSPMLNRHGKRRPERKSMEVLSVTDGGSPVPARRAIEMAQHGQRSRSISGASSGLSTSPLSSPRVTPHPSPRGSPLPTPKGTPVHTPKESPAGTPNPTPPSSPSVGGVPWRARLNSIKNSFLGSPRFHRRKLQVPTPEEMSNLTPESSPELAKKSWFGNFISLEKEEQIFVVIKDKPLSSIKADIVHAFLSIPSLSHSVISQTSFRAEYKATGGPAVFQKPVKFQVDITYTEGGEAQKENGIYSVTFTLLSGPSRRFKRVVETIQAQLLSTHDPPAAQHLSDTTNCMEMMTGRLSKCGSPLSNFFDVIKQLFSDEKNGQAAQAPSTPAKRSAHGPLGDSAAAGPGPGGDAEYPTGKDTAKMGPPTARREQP
Chain of RAC-alpha serine/threonine-protein kinase (Homo sapiens), P31749 [S473D] (P31749 whole entry S473D, the tested form may be a part): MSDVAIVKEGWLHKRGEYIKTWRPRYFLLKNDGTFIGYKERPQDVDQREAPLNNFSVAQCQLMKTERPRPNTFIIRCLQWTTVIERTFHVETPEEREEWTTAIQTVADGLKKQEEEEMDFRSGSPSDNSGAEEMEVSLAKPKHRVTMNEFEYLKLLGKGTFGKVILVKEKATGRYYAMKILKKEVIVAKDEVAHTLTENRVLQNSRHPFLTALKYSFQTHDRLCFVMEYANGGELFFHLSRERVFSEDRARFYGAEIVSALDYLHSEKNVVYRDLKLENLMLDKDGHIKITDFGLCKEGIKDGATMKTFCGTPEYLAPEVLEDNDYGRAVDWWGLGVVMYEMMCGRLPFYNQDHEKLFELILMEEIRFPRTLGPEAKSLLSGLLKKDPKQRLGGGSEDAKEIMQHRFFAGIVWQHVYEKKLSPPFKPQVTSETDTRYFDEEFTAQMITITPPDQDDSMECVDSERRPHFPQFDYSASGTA
Chain of Phosphatidylinositol 3-kinase catalytic subunit type 3 (Homo sapiens) (Q8NEB9 whole entry): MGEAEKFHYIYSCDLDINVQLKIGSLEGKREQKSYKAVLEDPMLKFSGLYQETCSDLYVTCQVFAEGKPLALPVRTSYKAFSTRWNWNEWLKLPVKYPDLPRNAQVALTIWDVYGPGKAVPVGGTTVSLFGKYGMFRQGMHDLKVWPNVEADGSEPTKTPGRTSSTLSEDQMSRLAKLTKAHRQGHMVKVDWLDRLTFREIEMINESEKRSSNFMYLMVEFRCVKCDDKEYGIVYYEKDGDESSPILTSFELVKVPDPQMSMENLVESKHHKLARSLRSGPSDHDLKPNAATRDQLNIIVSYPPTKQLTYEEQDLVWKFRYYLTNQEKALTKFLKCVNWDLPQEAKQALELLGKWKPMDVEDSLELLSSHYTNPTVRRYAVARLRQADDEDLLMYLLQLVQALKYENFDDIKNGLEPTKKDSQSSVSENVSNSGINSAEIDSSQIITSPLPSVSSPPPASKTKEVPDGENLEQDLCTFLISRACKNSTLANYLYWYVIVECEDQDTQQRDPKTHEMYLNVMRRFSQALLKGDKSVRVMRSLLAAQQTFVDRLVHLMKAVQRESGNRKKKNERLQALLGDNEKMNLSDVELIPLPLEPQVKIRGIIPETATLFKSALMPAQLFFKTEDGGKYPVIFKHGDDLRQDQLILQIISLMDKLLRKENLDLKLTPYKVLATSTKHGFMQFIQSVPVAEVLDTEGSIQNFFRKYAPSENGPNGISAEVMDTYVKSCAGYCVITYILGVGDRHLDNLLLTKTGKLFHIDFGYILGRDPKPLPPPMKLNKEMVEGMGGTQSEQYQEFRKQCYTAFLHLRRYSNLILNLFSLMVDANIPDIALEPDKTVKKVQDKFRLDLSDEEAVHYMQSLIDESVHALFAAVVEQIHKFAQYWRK
Chain of Tyrosine-protein kinase CSK (Homo sapiens) (P41240 2-450 limits assumed): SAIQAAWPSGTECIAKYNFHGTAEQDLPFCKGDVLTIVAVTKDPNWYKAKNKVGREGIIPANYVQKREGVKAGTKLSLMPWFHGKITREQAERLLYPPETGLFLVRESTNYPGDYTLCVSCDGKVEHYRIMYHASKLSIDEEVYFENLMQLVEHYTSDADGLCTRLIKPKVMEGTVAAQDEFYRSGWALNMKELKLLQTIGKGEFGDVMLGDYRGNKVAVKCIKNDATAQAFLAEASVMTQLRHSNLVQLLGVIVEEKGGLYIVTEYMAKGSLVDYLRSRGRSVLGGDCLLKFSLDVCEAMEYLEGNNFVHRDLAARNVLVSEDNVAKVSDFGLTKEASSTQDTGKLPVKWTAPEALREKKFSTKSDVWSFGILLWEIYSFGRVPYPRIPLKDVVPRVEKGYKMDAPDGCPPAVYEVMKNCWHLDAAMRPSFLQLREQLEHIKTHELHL
Chain of Calcium/calmodulin-dependent protein kinase kinase 2 (Homo sapiens) (Q96RR4 2-588 limits assumed): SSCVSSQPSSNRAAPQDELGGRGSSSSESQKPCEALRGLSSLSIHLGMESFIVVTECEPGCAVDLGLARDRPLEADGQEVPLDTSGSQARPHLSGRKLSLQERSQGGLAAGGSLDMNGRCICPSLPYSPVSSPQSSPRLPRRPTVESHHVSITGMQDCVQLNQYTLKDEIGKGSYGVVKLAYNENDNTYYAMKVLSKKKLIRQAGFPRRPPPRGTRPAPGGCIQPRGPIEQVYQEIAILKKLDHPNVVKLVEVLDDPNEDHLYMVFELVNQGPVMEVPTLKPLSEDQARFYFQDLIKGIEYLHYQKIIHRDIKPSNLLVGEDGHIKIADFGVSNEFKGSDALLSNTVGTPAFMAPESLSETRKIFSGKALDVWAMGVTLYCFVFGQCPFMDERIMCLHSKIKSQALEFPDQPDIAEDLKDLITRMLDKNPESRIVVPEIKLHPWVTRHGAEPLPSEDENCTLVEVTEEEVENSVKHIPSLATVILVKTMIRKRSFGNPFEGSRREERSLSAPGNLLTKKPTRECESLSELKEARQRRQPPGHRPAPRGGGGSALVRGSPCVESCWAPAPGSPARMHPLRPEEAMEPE
Chain of Tyrosine-protein kinase BTK (Homo sapiens) (Q06187 whole entry, the tested form may be a part): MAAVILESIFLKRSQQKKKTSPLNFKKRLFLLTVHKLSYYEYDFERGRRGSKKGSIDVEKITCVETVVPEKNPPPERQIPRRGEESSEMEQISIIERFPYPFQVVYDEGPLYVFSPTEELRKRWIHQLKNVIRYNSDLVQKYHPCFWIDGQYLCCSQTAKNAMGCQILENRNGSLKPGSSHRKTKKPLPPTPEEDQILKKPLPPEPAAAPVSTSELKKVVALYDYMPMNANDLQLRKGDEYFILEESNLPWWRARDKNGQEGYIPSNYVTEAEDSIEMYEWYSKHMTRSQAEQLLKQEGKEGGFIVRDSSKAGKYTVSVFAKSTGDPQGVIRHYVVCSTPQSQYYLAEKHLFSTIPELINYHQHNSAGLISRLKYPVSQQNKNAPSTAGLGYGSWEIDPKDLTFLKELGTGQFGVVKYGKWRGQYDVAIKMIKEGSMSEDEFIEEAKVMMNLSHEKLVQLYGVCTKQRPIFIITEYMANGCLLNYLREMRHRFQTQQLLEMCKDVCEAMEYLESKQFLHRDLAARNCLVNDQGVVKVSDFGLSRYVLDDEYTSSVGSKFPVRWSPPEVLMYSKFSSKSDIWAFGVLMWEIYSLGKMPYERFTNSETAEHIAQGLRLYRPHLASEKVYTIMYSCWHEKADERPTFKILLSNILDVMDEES

Regarding `COc1ccc(-c2ccc3c(N4CCOCC4)nc(N4C[C@@H](C)O[C@@H](C)C4)nc3n2)cc1CO` [Ku-0063794], the Activity in test [1] was 92%; in test [2] it was 89%; in test [3], 81%; in test [4] it was 74%; in [5] it was 89%; in test [6], 72%. For the same compound, the Activity in [7] is 90%; in test [8] it was 93%; in test [9] it was 108%; in test [10], 98%; in test [11], 94%; in test [12], 108%. For the same compound, the Activity in test [13] turned out to be 75%. Besides, the inhibition against mTORC1 (Homo sapiens) turned out to be 50%.
